The record followed here is ChEMBL document CHEMBL2034888, “Synthesis, anticonvulsant activity, and neuropathic pain-attenuating activity of N-benzyl 2-amino-2-(hetero)aromatic acetamides” (Bioorg Med Chem, 2012).

Each structure is given as a SMILES string.

In data set [1] the test system is Mus musculus. Nature of the data set: Anticonvulsant activity in ip dosed albino CF-1 mouse assessed as protection against maximal electroshock-induced seizure. The data set is classed as functional. To be noted: albino CF-1, ip. A general note: In the maximal electroshock model the usual endpoint is tonic extension of the hind limbs.
Data set [2] is described as follows: Neurotoxicity in ip dosed albino CF-1 mouse by rotorod test. In kind it is toxicity, organism-based. To be noted: in vivo.
The test system of data set [3] is Mus musculus. The data set is described as follows: Anticonvulsant activity in ip dosed NMRI mouse assessed as protection against maximal electroshock-induced seizure after 30 mins postdose. In kind it is functional. To be noted: 0.5 h; for minimal effective dose: read-out: MED. The method in brief: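 Adult male NMRI mice given compound intraperitoneally; maximal electroshock seizure test run 30 min after dosing. Where a dose–response was run, ED50 in mg/kg was derived. Otherwise a minimal active dose was reported, or the percentage of mice protected at a single dose.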

Data set [4] has as its system Mus musculus. The data set is described as follows: Anticonvulsant activity in ip dosed NMRI mouse assessed as protection against 6 Hz psychomotor seizure after 30 mins. In kind it is functional. To be noted: 0.5 h. The method in brief:
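Adult male NMRI mice dosed ip. Psychomotor seizures were induced by 6 Hz stimulation at 44 mA, 30 min after administration. ED50 in mg/kg was derived where determinable, otherwise a minimal active dose was reported.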

In data set [5] the test system is Mus musculus. Nature of the data set: Antinociceptive activity in NMRI mouse neuropathic pain model assessed as protection against formalin-induced nociceptive behaviour at 90 mg/kg, ip after 30 mins. In kind it is functional. The following applies: route intraperitoneal. The method in brief: (§1)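 Formalin test in adult male NMRI mice used as a prescreen for pain attenuation, 30 min after ip administration. ED50 in mg/kg was derived where possible. Otherwise the percent protected after a single stated dose was reported.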

Data set [6] relates to Mus musculus. Nature of the data set: Toxicity in ip dosed NMRI mouse assessed as tremors at 90 mg/kg, ip after 30 mins. In kind it is organism-based. Also noted: dose 90 mg/kg, route intraperitoneal. To be noted: in vivo, 0.5 h. In short, it runs like this: (§2)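 Adult male NMRI mice were dosed ip. Whole-animal pharmacological observation was made at the stated mg/kg dose, recording tremors, convulsions, writhing, impaired gait or mortality. Timing was 30 min post-dose.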

The test system of data set [7] is Mus musculus. Nature of the data set: Antinociceptive activity in ip dosed NMRI mouse neuropathic pain model assessed as protection against formalin-induced nociceptive behaviour after 30 mins. The data set is classed as functional. To be noted: 0.5 h. The method in brief: as §1
Data set [8] can be described thus: Neurotoxicity in ip dosed NMRI mouse after 30 mins by rotorod test. In kind it is toxicity, organism-based. To be noted: in vivo. The method in brief: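 Neurological impairment was scored by rotorod in adult male NMRI mice 30 min after ip dosing. TD50 in mg/kg was derived where possible, otherwise the maximal tolerated dose was given.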
(The rotarod test checks motor coordination on a turning rod.)

Data set [9] deals with Mus musculus. The data set is described as follows: Protective index, ratio of TD50 for NMRI mouse to ED50 for anticonvulsant activity in ip dosed NMRI mouse by maximal electroshock seizure test. In kind it is functional.
Data set [10] deals with Mus musculus. Nature of the data set: Protective index, ratio of TD50 for NMRI mouse to ED50 for antinociceptive activity in ip dosed NMRI mouse neuropathic pain model. In kind it is functional.
For data set [11], the system named is Mus musculus. The data set is described as follows: Toxicity in ip dosed NMRI mouse assessed as convulsions at 160 mg/kg, ip after 30 mins. To be noted: in vivo, 0.5 h. Also noted: dose 160 mg/kg, route intraperitoneal. The data set is classed as organism-based. The method in brief:
as §2

Data set [12] concerns Mus musculus. Nature of the data set: Toxicity in ip dosed NMRI mouse assessed as convulsions at 77 mg/kg, ip after 30 mins. In kind it is organism-based. The arrangement: dose 77 mg/kg, route intraperitoneal. The following applies: in vivo, 0.5 h. The method in brief:
as §2

In data set [13] the test system is Mus musculus. The data set is described as follows: Toxicity in ip dosed NMRI mouse assessed as mortality at 140 mg/kg, ip after 30 mins. In kind it is organism-based. Also noted: dose 140 mg/kg, route intraperitoneal. To be noted: in vivo, 0.5 h. In short, it runs like this:
(§3)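 Adult male NMRI mice dosed intraperitoneally. Whole-animal pharmacological observation at the listed mg/kg dose, with convulsions and mortality recorded as signs. This was done alongside MES, 6 Hz (44 mA) psychomotor seizure, formalin and rotorod testing, which were read 30 min after ip dosing.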

For data set [14], the system named is Mus musculus. Nature of the data set: Antinociceptive activity in NMRI mouse neuropathic pain model assessed as protection against formalin-induced nociceptive behaviour at 24 mg/kg, ip after 30 mins. In kind it is functional. The following applies: route intraperitoneal. In short, it runs like this: as §1
Data set [15] is described as follows: Ratio of drug level in brain to plasma in mouse. In kind it is ADME, organism-based. To be noted: brain and plasma, read-out: BPR.
The subject of data set [16] is Mus musculus. The data set is described as follows: Toxicity in ip dosed NMRI mouse assessed as convulsions at 105 mg/kg, ip after 30 mins. The following applies: in vivo, 0.5 h. In kind it is organism-based. Also noted: dose 105 mg/kg, route intraperitoneal. The method in brief: as §3
Data set [17] has as its system Mus musculus. The data set is described as follows: Toxicity in ip dosed NMRI mouse assessed as mortality at 105 mg/kg, ip after 30 mins. In kind it is organism-based. Also noted: dose 105 mg/kg, route intraperitoneal. To be noted: in vivo, 0.5 h. The method in brief: as §3
The test system of data set [18] is Mus musculus. Nature of the data set: Toxicity in ip dosed NMRI mouse assessed as tremors at 59 mg/kg, ip after 30 mins. The data set is classed as organism-based. The arrangement: dose 59 mg/kg, route intraperitoneal. The following applies: in vivo, 0.5 h. In short, it runs like this: as §2
Data set [19] deals with Mus musculus. The data set is described as follows: Toxicity in ip dosed NMRI mouse assessed as writhings at 59 mg/kg, ip after 30 mins. In kind it is organism-based. The following applies: in vivo, 0.5 h. Also noted: dose 59 mg/kg, route intraperitoneal. The method in brief: as §2
The test system of data set [20] is Mus musculus. Nature of the data set: Toxicity in ip dosed NMRI mouse assessed as convulsions at 110 mg/kg, ip after 30 mins. Also noted: dose 110 mg/kg, route intraperitoneal. The following applies: in vivo, 0.5 h. In kind it is organism-based. In short, it runs like this: as §3
For data set [21], the system named is Mus musculus. Nature of the data set: Toxicity in ip dosed NMRI mouse assessed as mortality at 110 mg/kg, ip after 30 mins. Also noted: dose 110 mg/kg, route intraperitoneal. The following applies: in vivo, 0.5 h. In kind it is organism-based. The method in brief:
as §3

The test system of data set [22] is Mus musculus. Nature of the data set: Antinociceptive activity in NMRI mouse neuropathic pain model assessed as protection against formalin-induced nociceptive behaviour at 110 mg/kg, ip after 30 mins. The data set is classed as functional. To be noted: route intraperitoneal. The method in brief: as §1

The ED50 is the dose that gives a 50% effect, or the effect in half of the subjects. In general, TD50 refers to the 50% point of the dose-response relation for the toxic effect studied. On to `CC(=O)NC(C(=O)NCc1ccccc1)c1cc2ccccc2o1` (racemic), for which the ED50 in the data set with Mus musculus [1] is 100 mg/kg. In data set [2], the TD50 is 100 mg/kg.

In the case of `CC(=O)NC(C(=O)NCc1ccccc1)c1ccc2ccccc2c1` (racemic), the median effective dose (ED50) in the data set on Mus musculus [1] was > 300 mg/kg. The TD50 in data set [2] is > 300 mg/kg.

Regarding `NC(C(=O)NCc1ccccc1)c1cc2ccccc2o1` (racemic), the 50% effective dose (ED50) in the data set with Mus musculus [3] is 90 mg/kg; with Mus musculus [4], > 120 mg/kg. Further, the values for the Activity in the data set on Mus musculus [5] and in the data set with Mus musculus [6] were 31% and “Toxic”, respectively.

As for `NC(C(=O)NCc1ccccc1)c1cccs1` (racemic), in the data set with Mus musculus [3], the minimal effective dose was 68 mg/kg. Moreover, the median effective dose (ED50) was > 91 mg/kg with Mus musculus [4] and 48 mg/kg in the data set with Mus musculus [7]. The MTD at 0.5 h in data set [8] came out at 51 mg/kg. In addition, the “Ratio TD50/ED50” value in the data set on Mus musculus [9] is listed as <0.8; with Mus musculus [10], <1.1. Further, the Activity entry in the data set with Mus musculus [11] is recorded as “Toxic”.

For the compound `NC(C(=O)NCc1ccccc1)c1nccs1` (racemic), the 50% effective dose (ED50) in the data set on Mus musculus [3] was 67 mg/kg; in the data set with Mus musculus [4], > 140 mg/kg; in the data set on Mus musculus [7], 45 mg/kg. In addition, the MTD at 0.5 h in data set [8] was found to be 140 mg/kg. For the same compound, the “Ratio TD50/ED50” value is on record as <2.1 with Mus musculus [9] and <3.1 in the data set on Mus musculus [10].

For the compound `NC(C(=O)NCc1ccccc1)c1cc2ccccc2s1` (racemic), the figures for the 50% effective dose (ED50) in the data set with Mus musculus [3], with Mus musculus [4] and in the data set on Mus musculus [7] were 120 mg/kg, > 170 mg/kg and 66 mg/kg, respectively.

`NC(C(=O)NCc1ccccc1)c1ccccc1` (racemic): the ED50 with Mus musculus [3] is > 30 mg/kg; in the data set on Mus musculus [4], > 43 mg/kg. This compound also yielded a TD50 at 0.5 h in data set [8] of 51 mg/kg. Moreover, the Activity result in the data set on Mus musculus [12] is given as “Toxic”; with Mus musculus [13] it was “Toxic”; with Mus musculus [14], 37%. For the same compound, the “Ratio TD50/ED50” value in the data set with Mus musculus [9] is on record as >1.7; in the data set with Mus musculus [10], >1.2.

For the compound `NC(C(=O)NCc1ccccc1)c1ccccn1` (racemic), in the data set with Mus musculus [3], the minimal effective dose was 100 mg/kg. For the same compound, the results for the ED50 with Mus musculus [4] and in the data set with Mus musculus [7] were > 100 mg/kg and 33 mg/kg, respectively. In data set [8], this compound returned an MTD at 0.5 h of 180 mg/kg. Moreover, the Kp in [15] was 2.7.

`NC(C(=O)NCc1ccccc1)c1cccnc1` (racemic): in the data set on Mus musculus [3], the minimal effective dose came out at 120 mg/kg. In addition, the ED50 in the data set on Mus musculus [4] was > 210 mg/kg; in the data set with Mus musculus [7], 74 mg/kg.

In the case of `NC(C(=O)NCc1ccccc1)c1ccncc1` (racemic), the minimal effective dose in the data set on Mus musculus [3] amounted to 210 mg/kg. Besides, the ED50 is > 120 mg/kg in the data set with Mus musculus [4] and 67 mg/kg with Mus musculus [7].

For the compound `NC(C(=O)NCc1ccccc1)c1cnccn1` (racemic), the ED50 is 85 mg/kg in the data set with Mus musculus [3] and > 160 mg/kg in the data set with Mus musculus [7]. Also, the minimal effective dose in the data set on Mus musculus [4] (read-out: MED) came out at 28 mg/kg. For the same compound, in data set [8], the TD50 at 0.5 h was > 160 mg/kg. In addition, the “Ratio TD50/ED50” value in the data set on Mus musculus [9] was >1.9; in the data set with Mus musculus [10], >1.

In the case of `NC(C(=O)NCc1ccccc1)c1cccc2ccccc12` (racemic), the ED50 in the data set on Mus musculus [3] is > 69 mg/kg; with Mus musculus [4], > 59 mg/kg; in the data set with Mus musculus [7] it was > 33 mg/kg. The Activity entry in the data set with Mus musculus [16] and in the data set with Mus musculus [17] was “Toxic” in each case.

For the compound `NC(C(=O)NCc1ccccc1)c1nccc2ccccc12` (racemic), the ED50 was > 52 mg/kg in the data set with Mus musculus [3], > 93 mg/kg with Mus musculus [4] and 29 mg/kg in the data set on Mus musculus [7].

With `NC(C(=O)NCc1ccccc1)c1ccc2ccccc2c1` (racemic), the ED50 was 45 mg/kg in the data set on Mus musculus [3], > 110 mg/kg in the data set on Mus musculus [4] and < 110 mg/kg with Mus musculus [7]. The compound also had a TD50 at 0.5 h in [8] of 110 mg/kg. For the same compound, the Activity result in the data set with Mus musculus [18] is listed as “Toxic”; in the data set with Mus musculus [19] it was “Toxic”; in the data set on Mus musculus [20], “Toxic”; in the data set with Mus musculus [21], “Toxic”; with Mus musculus [22], 100%. Besides, the “Ratio TD50/ED50” value in the data set on Mus musculus [9] is on record as <2.4.
